{"data": "Published values pooled from the literature", "cell line": "HL-60", "observed": "cell growth or viability", "note": "Lines come from different studies, so protocols differ."}
{"SMILES": "O=C(Nc1nnc(-c2cc3ccccc3[nH]2)s1)c1cc2c([nH]c3ccccc32)c(-c2ccccc2)n1", "assay": "MTT", "setting": "72 h", "IC50 [µM]": 8.25}
{"SMILES": "CCCCN(Cc1ccc(C(=O)NO)cc1)C(=O)Nc1ccccc1", "assay": "ATP luminescence", "setting": "72 h", "IC50 [µM]": 0.894}
{"SMILES": "CN1c2ccccc2C(=O)N2[C@H](C(=O)Nc3ccc(/C=C/C(=O)NO)cc3)Cc3c([nH]c4ccccc34)[C@@H]12", "IC50 [µM]": 0.63}
{"SMILES": "O=C(Nc1nnc(-c2cc3ccccc3[nH]2)s1)c1cc2c([nH]c3ccccc32)c(-c2ccc(F)cc2)n1", "assay": "MTT", "setting": "72 h", "IC50 [µM]": 9.85}
{"SMILES": "Nc1ncc(-c2cnn(C3CCNCC3)c2)cc1-c1nnc(CC2CC2)o1", "assay": "trypan blue", "setting": "72 h", "IC50 [µM]": 0.678}
{"SMILES": "COc1cc(Nc2nccc(-c3cnn4nc(OC)ccc34)n2)cc(C(F)(F)F)c1", "assay": "ATP luminescence", "IC50 [µM]": 0.21}
{"SMILES": "CCCON(Cc1ccc(C(=O)NO)cc1)C(=O)Nc1ccc(N(C)C)cc1", "assay": "ATP luminescence", "setting": "72 h", "IC50 [µM]": 12.9}
{"SMILES": "COc1ccc(C(=O)c2ccccc2)c(O)c1", "assay": "resazurin", "setting": "72 h, dark", "IC50 [µM]": "~120"}
{"SMILES": "COc1cc([C@@H]2c3cc4c(cc3[C@@H](O[C@@H]3O[C@@H]5CO[C@@H](C)O[C@H]5[C@H](O)[C@H]3O)[C@H]3COC(=O)[C@H]23)OCO4)cc(OC)c1O", "assay": "MTT", "setting": "48 h", "IC50 [µM]": 0.31}
{"SMILES": "COc1cc(O)c(C(=O)c2ccccc2)cc1S(=O)(=O)O", "assay": "resazurin", "setting": "72 h, dark", "IC50 [µM]": "> 100"}
{"SMILES": "CC(C)[C@H](N)C(=O)N1CCC[C@H]1B(O)O", "assay": "ATP luminescence", "setting": "48 h", "IC50 [µM]": 0.115}
{"SMILES": "CCn1c(-c2nnc(NC(=O)c3cc4c([nH]c5ccccc54)c(-c4ccc(OC)cc4)n3)s2)cc2ccccc21", "assay": "MTT", "setting": "72 h", "IC50 [µM]": 46.2}
